ChEMBL document CHEMBL1781959, “Synthesis and in vitro antitumor activity of substituted quinazoline and quinoxaline derivatives: search for anticancer agent” (Eur J Med Chem, 2011)

What was measured:
Format in all cases: functional
[1] = test system: SF-268; test: Anticancer activity against human SF268 cells assessed as cell growth promotion at 10^-5 M after 48 hrs by SRB assay relative to control
[2] = test system: SF-295; test: Anticancer activity against human SF295 cells assessed as cell growth promotion at 10^-5 M after 48 hrs by SRB assay relative to control
[3] = test system: SF-539; test: Anticancer activity against human SF539 cells assessed as cell growth promotion at 10^-5 M after 48 hrs by SRB assay relative to control
[4] = test system: LOX IMVI; test: Anticancer activity against human LOXIMVI cells assessed as cell growth promotion at 10^-5 M after 48 hrs by SRB assay relative to control
[5] = test system: Malme-3M; test: Anticancer activity against human MALME-3M cells assessed as cell growth promotion at 10^-5 M after 48 hrs by SRB assay relative to control
[6] = test system: SK-MEL-28; test: Anticancer activity against human SK-MEL-28 cells assessed as cell growth promotion at 10^-5 M after 48 hrs by SRB assay relative to control
[7] = test system: SK-MEL-5; test: Anticancer activity against human SK-MEL-5 cells assessed as cell growth promotion at 10^-5 M after 48 hrs by SRB assay relative to control
[8] = test system: UACC-62; test: Anticancer activity against human UACC62 cells assessed as cell growth promotion at 10^-5 M after 48 hrs by SRB assay relative to control
[9] = test system: IGROV-1; test: Anticancer activity against human IGROV1 cells assessed as cell growth promotion at 10^-5 M after 48 hrs by SRB assay relative to control
[10] = test system: OVCAR-3; test: Anticancer activity against human OVCAR3 cells assessed as cell growth promotion at 10^-5 M after 48 hrs by SRB assay relative to control
[11] = test system: OVCAR-5; test: Anticancer activity against human OVCAR5 cells assessed as cell growth promotion at 10^-5 M after 48 hrs by SRB assay relative to control
[12] = test system: OVCAR-8; test: Anticancer activity against human OVCAR8 cells assessed as cell growth promotion at 10^-5 M after 48 hrs by SRB assay relative to control
[13] = test system: NCI/ADR-RES; test: Anticancer activity against human NCI/ADR-RES cells assessed as cell growth promotion at 10^-5 M after 48 hrs by SRB assay relative to control
[14] = test system: SK-OV-3; test: Anticancer activity against human SKOV3 cells assessed as cell growth promotion at 10^-5 M after 48 hrs by SRB assay relative to control
[15] = test system: 786-0; test: Anticancer activity against human 786-0 cells assessed as cell growth promotion at 10^-5 M after 48 hrs by SRB assay relative to control
[16] = test system: A498; test: Anticancer activity against human A498 cells assessed as cell growth promotion at 10^-5 M after 48 hrs by SRB assay relative to control
[17] = test system: TK-10; test: Anticancer activity against human TK10 cells assessed as cell growth promotion at 10^-5 M after 48 hrs by SRB assay relative to control
[18] = test system: PC-3; test: Anticancer activity against human PC3 cells assessed as cell growth promotion at 10^-5 M after 48 hrs by SRB assay relative to control
[19] = test system: DU-145; test: Anticancer activity against human DU145 cells assessed as cell growth promotion at 10^-5 M after 48 hrs by SRB assay relative to control
[20] = test system: MCF7; test: Anticancer activity against human MCF7 cells assessed as cell growth promotion at 10^-5 M after 48 hrs by SRB assay relative to control
[21] = test system: HL-60(TB); test: Anticancer activity against human HL-60(TB) cells assessed as cell growth promotion at 10^-5 M after 48 hrs by SRB assay relative to control
Summary of the method: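 NCI-60 single-dose screen: compound at 10^-5 M, 48 h at 37 °C, 5% CO2; cells grown in RPMI 1640 with 5% FBS and 2 mM L-glutamine, pre-incubated 24 h before dosing. Adherent cells fixed with cold TCA; endpoint is sulforhodamine B protein staining. Percent growth of treated cells is reported relative to untreated control.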

[22] = test system: K562; test: Anticancer activity against human K562 cells assessed as cell growth promotion at 10^-5 M after 48 hrs by SRB assay relative to control
[23] = test system: MOLT-4; test: Anticancer activity against human MOLT4 cells assessed as cell growth promotion at 10^-5 M after 48 hrs by SRB assay relative to control
[24] = test system: MDA-MB-231; test: Anticancer activity against human MDA-MB-231 cells assessed as cell growth promotion at 10^-5 M after 48 hrs by SRB assay relative to control
[25] = Anticancer activity against human Hs 578T cells assessed as cell growth promotion at 10^-5 M after 48 hrs by SRB assay relative to control
[26] = test system: T47D; test: Anticancer activity against human T47D cells assessed as cell growth promotion at 10^-5 M after 48 hrs by SRB assay relative to control
[27] = test system: MDA-MB-468; test: Anticancer activity against human MDA-MB-468 cells assessed as cell growth promotion at 10^-5 M after 48 hrs by SRB assay relative to control
[28] = test system: A549; test: Anticancer activity against human A549 cells assessed as cell growth promotion at 10^-5 M after 48 hrs by SRB assay relative to control
[29] = test system: EKVX; test: Anticancer activity against human EKVX cells assessed as cell growth promotion at 10^-5 M after 48 hrs by SRB assay relative to control
[30] = test system: HOP-62; test: Anticancer activity against human HOP62 cells assessed as cell growth promotion at 10^-5 M after 48 hrs by SRB assay relative to control
[31] = test system: NCI-H23; test: Anticancer activity against human NCI-H23 cells assessed as cell growth promotion at 10^-5 M after 48 hrs by SRB assay relative to control
[32] = test system: NCI-H322M; test: Anticancer activity against human NCI-H322M cells assessed as cell growth promotion at 10^-5 M after 48 hrs by SRB assay relative to control
[33] = test system: NCI-H460; test: Anticancer activity against human NCI-H460 cells assessed as cell growth promotion at 10^-5 M after 48 hrs by SRB assay relative to control
[34] = test system: COLO 205; test: Anticancer activity against human COLO205 cells assessed as cell growth promotion at 10^-5 M after 48 hrs by SRB assay relative to control
[35] = test system: HCC 2998; test: Anticancer activity against human HCC2998 cells assessed as cell growth promotion at 10^-5 M after 48 hrs by SRB assay relative to control
[36] = test system: HCT-116; test: Anticancer activity against human HCT116 cells assessed as cell growth promotion at 10^-5 M after 48 hrs by SRB assay relative to control
[37] = test system: KM12; test: Anticancer activity against human KM12 cells assessed as cell growth promotion at 10^-5 M after 48 hrs by SRB assay relative to control
[38] = test system: SW-620; test: Anticancer activity against human SW620 cells assessed as cell growth promotion at 10^-5 M after 48 hrs by SRB assay relative to control

Compound `O=C(Nc1ccccc1C(=O)Nc1ccc(/C=C/c2ccc(O)cc2)cc1)c1ccccc1` has an Activity [1] of 69.03%, an Activity [2] of 97.53% and an Activity [3] of 81.74%. It also gave an Activity [4] of 69.03%, an Activity [5] of 97.53% and an Activity [6] of 103%. It also gave an Activity [7] of 76.71%, an Activity [8] of 40.16% and an Activity [9] of 85.6%. The Activity [10] was 89.47%, the Activity [11] was 96.06% and the Activity [12] was 86.46%. For the same compound, the Activity [13] was 71.73%, the Activity [14] was 92.69% and the Activity [15] was 81.43%. The Activity [16] was 85.08%, the Activity [17] was 100% and the Activity [18] was 61.81%. It also gave an Activity [19] of 100%, an Activity [20] of 77.81% and an Activity [21] of 50.34%. For the same compound, the Activity [22] was 40.21%, the Activity [23] was 44.21% and the Activity [24] was 76.35%. For the same compound, the Activity [25] was 104%, the Activity [26] was 66.17% and the Activity [27] was 77.87%. The Activity [28] was 75.71%, the Activity [29] was 85.24% and the Activity [30] was 95.55%. It also gave an Activity [31] of 91.38%, an Activity [32] of 71.88% and an Activity [33] of 92.1%. For the same compound, the Activity [34] was 101%, the Activity [35] was 94.19% and the Activity [36] was 70.71%. For the same compound, the Activity [37] was 67.28% and the Activity [38] was 101%.
